# CHRM5 PAM: potentiates acetylcholine response at human M5 receptor | P08912 | CHO-K1 hM5, Fluo-8 calcium, ACh EC20 PAM; 0% = ACh EC20, 100% = ACh EC100 | activation, % at 3 µM | actives 0.3% (n = 360,000) | AID 624038;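 active = activation above the run cutoff, the mean activation of all test compounds plus 3 SD, cut at about 18% in these data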
# Target sequence (P08912 whole entry, looked up): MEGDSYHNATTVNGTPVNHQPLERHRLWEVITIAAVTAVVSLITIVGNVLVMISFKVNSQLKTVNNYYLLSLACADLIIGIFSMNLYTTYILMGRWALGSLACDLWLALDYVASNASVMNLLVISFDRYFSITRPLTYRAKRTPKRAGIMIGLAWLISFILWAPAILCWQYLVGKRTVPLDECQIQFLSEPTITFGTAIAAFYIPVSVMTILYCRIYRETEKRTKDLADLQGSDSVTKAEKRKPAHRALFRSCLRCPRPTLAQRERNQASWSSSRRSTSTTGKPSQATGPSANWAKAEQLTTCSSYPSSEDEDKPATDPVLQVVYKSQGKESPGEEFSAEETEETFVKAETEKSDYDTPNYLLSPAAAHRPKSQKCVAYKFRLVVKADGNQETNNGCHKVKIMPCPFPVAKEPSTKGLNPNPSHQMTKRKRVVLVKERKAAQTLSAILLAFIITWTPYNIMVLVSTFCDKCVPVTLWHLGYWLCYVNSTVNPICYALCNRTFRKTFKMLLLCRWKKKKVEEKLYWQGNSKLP
#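 Assay system: CHO-K1 hM5 cells. Also added: acetylcholine at EC20 concentration, added after compound. Dosing: 3 µM, single dose. Times: compound preincubation 140 s before EC20 acetylcholine addition. Signal: Fluo-8 calcium fluorescence. Measure: % activation relative to EC20 and EC100 ACh responses. Repeats: singlicate, one well per test compound.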
# M5 antag: antagonists of human muscarinic M5 receptor (CHRM5) | CHO-hM5 cells, Fluo-8 calcium fluorescence, ACh EC80 | actives 0.59% (n = 360,000) | inhibition, % at 3 µM | AID 624040;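 active = inhibition above a per-plate cutoff, the mean of that plate's test compounds plus 3 SD, cut at about 27% in these data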;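 also: 0% = acetylcholine EC80 with DMSO and 100% = DMSO without agonist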
# CHRM5 agonist: agonists of human muscarinic M5 receptor (CHRM5) | actives 0.19% (n = 360,000) | activation, % at 3 µM | CHO-K1 hM5 cells, Fluo-8 calcium fluorescence; 0% DMSO wells, 100% maximal acetylcholine response;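 active = activation above the run's mean over test compounds plus 3 SD, cut at about 23% in these data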;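 also: signal is peak over basal fluorescence ratio across the kinetic read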
# CHRM4 antagonist: blocks acetylcholine activation of human M4 receptor; CHO-hM4 cells, ACh EC80, Fluo-8 calcium fluorescence; inhibition, % at 3 µM; actives 0.73% (n = 360,000);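 active = inhibition above its plate's cutoff, the mean inhibition of sample wells plus 3 SD, cut at about 27% in these data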;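 also: 0% = acetylcholine EC80 with DMSO and 100% = DMSO without agonist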
# M4 ag: agonists of human muscarinic M4 receptor (CHRM4); actives 0.14% (n = 360,000); activation, % at 3 µM; P08173; CHO-K1 hM4/Gqi5, Fluo-8 calcium fluorescence; vehicle 0%, full acetylcholine response 100%;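 active = activation above the run mean over all test wells plus 3 SD, cut at about 32% in these data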;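 also: peak over basal fluorescence ratio per well then scaled between controls; 0% = DMSO wells and 100% = acetylcholine at EC100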
# CHRM4 PAM: potentiates acetylcholine response at human M4 receptor; P08173; CHO-K1 hM4/Gqi5, Fluo-8 calcium fluorescence, ACh EC20; 0% = ACh EC20, 100% = maximal ACh; activation, % at 3 µM; actives 0.4% (n = 360,000); AID 624126;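 active = activation above its plate's cutoff, the mean activation of sample wells plus 3 SD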
# Numbers without * were called inactive. Sampled rows, rich in hits. Any-hit rate of the full collection: about 1.9%.
SMILES,CHRM5 PAM,M5 antag,CHRM5 agonist,CHRM4 antagonist,M4 ag,CHRM4 PAM
COc1ccccc1C(=O)CSc1ccccn1,-15.8,27.2*,0.2,11.7,9.9,-11.2
C=CCn1c(SCC(=O)NCCc2ccccc2)nnc1C1CC1,-17.0,17.3,-1.7,-7.3,16.0,-3.0
CN(CC(=O)Nc1cccc(F)c1)C(=O)C1CCN(S(=O)(=O)c2ccc3c(c2)OCCO3)CC1,0.7,0.6,-0.3,-5.8,5.3,1.2
CCCC(=O)Nc1ccc2c(c1)nc1n2CCOC1,4.7,-10.0,3.0,3.1,0.8,31.0*
COc1ccc(-c2cc(C(=O)N3CCN(c4ccccc4O)CC3)c3ccccc3n2)cc1,-34.6,18.3,2.4,28.7*,24.1,-10.5
O=C(c1cnn2c(C(F)F)cc(C3CC3)nc12)N1CCCC1,1.9,4.0,3.3,20.9,-2.9,34.4*
CCCCCCCCCCn1c2c(c(=N)c3c1CCC3)CCC2,-20.1,39.4*,-2.9,28.5*,8.2,-27.5
Cc1ccccc1OCC(=O)NCC(=O)N/N=C/c1ccc(Br)o1,19.7*,-14.9,-1.0,-23.6,9.2,18.9
C#CC[N+](C)(C)CCCCCCCCCC,-11.7,-4.4,-8.8,5.6,-0.2,-10.7
COC(=O)c1ccc(OCC2c3cc(OC)c(OC)cc3CCN2C(C)=O)cc1 (centres undefined),-12.5,16.0,-0.1,12.7,16.8,-18.1
CCOC(=O)CSc1nc2c(cnn2-c2ccc(C)cc2)c(=O)[nH]1,1.5,-6.3,-6.5,-22.2,1.0,19.1*
CCN(C(=O)c1ccc(C(C)(C)C)cc1)c1nnc(Cn2nnc3ccccc32)s1,-23.7,33.1*,0.6,29.0*,7.5,-9.7
Cc1ccc(O)c(C(=O)c2cnc(/N=C(\N)N(C)C)nc2)c1,-1.0,-5.9,-8.1,38.4*,1.6,-21.0
Fc1ccc(C2CCNCC2COc2ccc3c(c2)OCO3)cc1 (centres undefined),-17.0,19.9,2.5,20.3,12.2,-19.3
CC1=NN(C(=O)CSCc2ccccc2)C(O)(c2ccc(Cl)cc2)C1 (centres undefined),4.1,3.3,-3.6,-3.4,1.1,3.8
CCOC(=O)C1CCCN(C(=O)C2COc3ccccc3O2)C1 (centres undefined),0.0,-1.7,1.7,-3.5,0.6,-0.4
Cc1cccc(Nc2nc(-c3c(C)nc4ccccn34)cs2)c1,-20.7,34.8*,2.5,31.3*,19.5,-11.2
CC(C)(C)OC(=O)CNC(=O)c1[nH]cnc1C(=O)NCCCCCNC(=O)OC(C)(C)C,-38.7,32.4*,4.1,22.5,34.5*,-14.5
COc1cccc(NC(=O)CNC(=O)c2ccc(C)o2)c1,1.2,3.5,0.1,19.2,-0.4,-3.5
O=C(CC1SCCNC1=O)Nc1cccc(C(F)(F)F)c1 (centres undefined),1.7,-1.8,0.0,-5.0,2.9,32.4*
Cc1ccc(NC(=O)CCc2c(C)[nH]c(=O)c(C#N)c2C)cc1,0.1,2.8,-3.2,7.0,-0.4,-4.4
O=C1Cc2ccccc2Sc2ccccc21,-0.2,-6.2,-6.1,10.1,-0.4,3.5
CCN1/C(=C/c2ccc3ccccc3[n+]2CCCS(=O)(=O)[O-])C=Cc2cc(C)ccc21,-5.9,14.4,-2.2,3.3,0.4,-1.0
COc1cccc(C(=O)OCCN2CCCCC2)c1,1.6,30.1*,-7.4,0.6,1.1,1.8
CC1CCN(C(C)C(=O)Nc2cc(S(=O)(=O)N3CCCCC3)ccc2Cl)CC1 (centres undefined),-1.9,11.8,1.4,1.6,-1.7,2.2
SMILES,CHRM5 PAM,M5 antag,CHRM5 agonist,CHRM4 antagonist,M4 ag,CHRM4 PAM
Cc1cc(C)c(C#N)c(SCc2nnc(-c3ccccc3[N+](=O)[O-])o2)n1,-21.0,46.7*,-2.4,7.2,24.3,-15.8
CNC(=O)COC(=O)c1cc(-c2ccccc2)nn1-c1ccccc1,0.6,6.9,-6.0,-5.9,0.8,-4.3
Cc1cc(OCC(=O)Nc2ccccc2N2CCOCC2)c(C(C)C)cc1Cl,1.6,2.9,4.4,-18.7,0.3,7.1
CN1/C(=C/C(=O)CSc2ccccc2C(=O)O)C(C)(C)c2ccccc21,5.8,-0.6,-1.8,-1.2,1.4,-5.1
Cc1ncsc1CCOC(=O)c1ccc(Cl)cc1,9.3,-14.9,-4.0,-9.5,1.8,23.9*
Cc1ccc(Nc2cc(C)nn2-c2nc(C)cc(=O)[nH]2)cc1,-1.9,40.7*,-5.7,58.8*,-1.8,2.1
CCN(CC)CCNC1=NCCn2c1cc1cc(OC)ccc12,20.2*,1.0,-9.6,-4.2,-0.2,4.3
CCNS(=O)(=O)c1ccc(CCC(=O)Nc2cc(Cl)ccc2Oc2ccccc2)cc1,-23.9,17.2,-0.4,27.6*,24.0,-11.7
CN1CCN(CC(O)(c2ccc(Cl)cc2)c2ccc(Cl)cc2)CC1,-14.8,35.8*,-8.5,17.3,11.6,-19.6
Cc1c(NC(=O)c2cccs2)cccc1-c1nc2ccccc2s1,2.1,19.3,1.8,30.9*,8.6,-0.7
CCOC(=O)c1cc(C)n(CCc2ccccc2)c1C,6.4,-7.2,-6.3,-6.3,-1.8,-2.2
COc1ccc(S(=O)(=O)n2nc(OC(=O)c3ccccc3)cc2N)cc1,2.0,1.6,-8.8,-1.7,-0.2,9.5
COc1cc(CNCCc2ccccc2)cc(Cl)c1OCc1ccccc1,2.7,3.9,4.8,27.3*,20.6,-15.3
COc1ccc(CN(CC2CCC(C(=O)O)CC2)C(=S)Nc2cc(C)cc(C)c2)cc1 (centres undefined),-4.9,7.2,5.2,-9.1,4.4,18.5*
CC1(c2ccc(Cl)cc2)NC(=O)N(CC(=O)Nc2cccnc2Cl)C1=O (centres undefined),0.1,5.4,11.1,0.6,9.3,3.5
CCN(CC)CCCN=C1N[C@@H](c2cccc(C(F)(F)F)c2)C(C(=O)OC)=C(C)N1CC,-5.8,8.8,-2.3,4.4,2.1,8.6
O=C(OCCN1C(=O)c2ccccc2C1=O)c1ccco1,18.9*,-7.0,-7.6,-8.7,1.5,-0.7
COc1cccc(COc2cc3ccccc3nc2C)c1,-16.1,30.9*,3.0,24.4,9.3,-1.9
CN1CCC(=C2c3ccccc3C(O)c3ccccc32)CC1 (centres undefined),-18.6,98.7*,-7.1,96.2*,2.4,-20.0

# From PubChem
